According to ChEMBL document CHEMBL3763093, “The molecular structure of thio-ether fatty acids influences PPAR-dependent regulation of lipid metabolism” (Bioorg Med Chem, 2016):
Active and inactive are the calls of the source. The rule behind the calls is not given here.

Columns and labels:
[1] = Effect on fatty acid composition in human myotubes assessed as change in intracellular MUFA level at 30 uM after 96 hrs relative to DMSO control; type: functional
Procedure, shortened: (§1)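 Differentiated human myotubes (7 days) treated 96 h with 10 or 30 μM compound or DMSO 0.1% (two controls). Cells washed, harvested, lipids extracted and methylated (methanol, sulfuric acid, 90 °C, 1 h); FA methyl esters quantified by GC with C21:0 internal standard, peaks confirmed by standards and GC/MS; values as mol % of intracellular fatty acids.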

[2] = Effect on fatty acid composition in human myotubes assessed as change in intracellular SFA level at 10 uM after 96 hrs relative to DMSO control; type: functional; procedure, shortened: as §1
[3] = species: Homo sapiens; assay: Effect on intracellular [14C]oleic acid uptake in human myotubes at 10 to 30 uM preincubated for 96 hrs followed by substrate addition incubated for 4 hrs by liquid scintillation analysis; type: functional, cell-based
Procedure, shortened: (§2)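 Myotubes differentiated 7 days were pretreated 96 h with 10 or 30 μM compound, 10 nM GW501516 or DMSO 0.1%, then given [1-14C]oleic acid (0.5 μCi/mL, 100 μM) in DPBS with HEPES 10 mM and L-carnitine 1 mM, 4 h at 37 °C. Trapped CO2 and cell-associated label counted by scintillation; uptake = CO2 + CA; Bradford protein; % of DMSO basal; n = 8–15.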

[4] = target: T1, Peroxisome proliferator-activated receptor (Homo sapiens) (UniProt P37231+Q07869+Q03181); assay: Agonist activity at PPAR in human myotubes assessed as FABP3 mRNA expression at 30 uM after 96 hrs by qPCR analysis relative to control
Procedure, shortened: (§3)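 Myotubes from satellite cells of abdominal muscle biopsies of healthy donors, differentiated 7 days, then exposed 96 h to test lipids (30 μM) vs DMSO 0.1%. Total RNA isolated (RIN ≥7), reverse transcribed, real-time PCR with gene-specific primers; expression expressed relative to DMSO control.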

[5] = Effect on fatty acid composition in human myotubes assessed as intracellular PUFA n-6 level at 10 uM after 96 hrs (Rvb= 13.41%); type: functional; procedure, shortened: as §1
[6] = Effect on fatty acid composition in human myotubes assessed as intracellular SFA level at 10 uM after 96 hrs (Rvb= 36.16%); type: functional; procedure, shortened: as §1
[7] = Effect on fatty acid composition in human myotubes assessed as intracellular MUFA level at 30 uM after 96 hrs (Rvb= 41.04%); type: functional; procedure, shortened: as §1
[8] = target: T1, Peroxisome proliferator-activated receptor (Homo sapiens); assay: Agonist activity at PPAR in human myotubes assessed as CD36 mRNA expression at 30 uM after 96 hrs by qPCR analysis relative to control; procedure, shortened: as §3
[9] = Effect on fatty acid composition in human myotubes assessed as intracellular PUFA n-3 level at 10 uM after 96 hrs (Rvb= 7.47%); type: functional; procedure, shortened: as §1
[10] = Effect on fatty acid composition in human myotubes assessed as change in intracellular SFA level at 30 uM after 96 hrs relative to DMSO control; type: functional; procedure, shortened: as §1
[11] = Effect on fatty acid composition in human myotubes assessed as intracellular PUFA n-9 level at 30 uM after 96 hrs (Rvb= 1.78%); type: functional; procedure, shortened: as §1
[12] = Effect on protein level in human myotubes at 10 to 30 uM; type: ADME
[13] = Effect on fatty acid composition in human myotubes assessed as intracellular TTA level at 10 uM after 96 hrs; type: functional; procedure, shortened: as §1
[14] = Effect on fatty acid composition in human myotubes assessed as intracellular TTA level at 30 uM after 96 hrs; type: functional; procedure, shortened: as §1
[15] = Effect on fatty acid composition in human myotubes assessed as intracellular dTTA level at 10 uM after 96 hrs; type: functional; procedure, shortened: as §1
[16] = Effect on fatty acid composition in human myotubes assessed as intracellular SFA level at 30 uM after 96 hrs (Rvb= 36.16%); type: functional; procedure, shortened: as §1
[17] = Effect on fatty acid composition in human myotubes assessed as intracellular PUFA n-3 level at 30 uM after 96 hrs (Rvb= […]); type: functional; procedure, shortened: as §1
[18] = Effect on fatty acid composition in human myotubes assessed as intracellular MUFA level at 10 uM after 96 hrs (Rvb= 41.04%); type: functional; procedure, shortened: as §1
[19] = Effect on fatty acid composition in human myotubes assessed as intracellular PUFA n-6 level at 30 uM after 96 hrs (Rvb= 13.41%); type: functional; procedure, shortened: as §1
[20] = target: T1, Peroxisome proliferator-activated receptor (Homo sapiens); assay: Agonist activity at PPAR in human myotubes assessed as ANGPTL4 mRNA expression at 30 uM after 96 hrs by qPCR analysis relative to control; procedure, shortened: as §3
[21] = target: T1, Peroxisome proliferator-activated receptor (Homo sapiens); assay: Agonist activity at PPAR in human myotubes assessed as CPT1A mRNA expression at 30 uM after 96 hrs by qPCR analysis relative to control; procedure, shortened: as §3
[22] = Effect on total fatty acid level in human myotubes assessed as per mg of protein at 10 to 30 uM; type: ADME
[23] = Effect on fatty acid composition in human myotubes assessed as change in intracellular MUFA level at 10 uM after 96 hrs relative to DMSO control; type: functional; procedure, shortened: as §1
[24] = species: Homo sapiens; assay: Induction of fatty acid oxidation in human myotubes using [14C]oleic acid as substrate preincubated for 96 hrs followed by substrate addition incubated for 4 hrs by liquid scintillation analysis; type: functional; procedure, shortened: as §2
[25] = Induction of fatty acid oxidation in human myotubes using [14C]oleic acid as substrate at 30 uM preincubated for 96 hrs followed by substrate addition incubated for 4 hrs by liquid scintillation analysis relative to control; type: functional; procedure, shortened: as §2
[26] = Effect on fatty acid composition in human myotubes assessed as intracellular PUFA n-9 level at 10 uM after 96 hrs (Rvb= 1.78%); type: functional; procedure, shortened: as §1
[27] = Effect on fatty acid composition in human myotubes assessed as intracellular dTTA level at 30 uM after 96 hrs; type: functional; procedure, shortened: as §1

For CCCCCCCCCCCCCCSCC(=O)O [TETRADECYLTHIOACETIC ACID], the Activity [1] was -30.8%, the Activity [2] was -27.2% and the Activity [3] was “inactive”. For the same compound, the Activity [4] was “Active”, the Activity [5] was 14.34 mol% and the Activity [6] was 26.24 mol%. For the same compound, the Activity [7] was 28.44 mol%, the Activity [8] was “Active” and the Activity [9] was 7.86 mol%. The Activity [10] was -49.4%, the Activity [11] was 1.73 mol% and the Activity [12] was “Non-toxic”. For the same compound, the Activity [13] was 13.02 mol%, the Activity [14] was 31.81 mol% and the Activity [15] was 1.11 mol%. The Activity [16] was 18.25 mol%, the Activity [17] was 6.62 mol% and the Activity [18] was 35.09 mol%. For the same compound, the Activity [19] was 11.78 mol%, the fold change (FC) [20] was less than 20 and the fold change (FC) [21] was 5. For the same compound, the Activity [22] was “Non-toxic”, the Activity [23] was -14.6% and the Activity [24] was “Dose-dependent effect”. The “fold change (FC)” value [25] was 3, the Activity [26] was 2.2 mol% and the Activity [27] was 1.28 mol%.
